Measurements from ChEMBL document CHEMBL1687818, “Mechanistic studies of the inactivation of TEM-1 and P99 by NXL104, a novel non-beta-lactam beta-lactamase inhibitor” (Antimicrob Agents Chemother, 2010).

What was measured:
[1] = Inhibition of beta-lactamase TEM-1 assessed as inactivation rate constant for longer incubation time yield of enzyme by spectrophotometry
[2] = Inhibition of beta-lactamase TEM-1 assessed as inactivation rate constant by spectrophotometry
Procedure, shortened: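 Reporter-substrate method at 37°C: purified TEM-1 at 0.25 nM was added to 100 µM nitrocefin plus inhibitor at various concentrations, and hydrolysis was followed at 485 nm for 60 s. kobs was taken from the time courses, and K and k2 came from a plot of [I]/kobs against [I]. Means of at least two independent experiments.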

| Activity [2] | SMILES | Activity [1] |
| --- | --- | --- |
|  | C[C@]1(Cn2ccnn2)[C@H](C(=O)O)N2C(=O)C[C@H]2S1(=O)=O | 0.02 s⁻¹ |
|  | O=C(O)[C@H]1/C(=C/CO)O[C@@H]2CC(=O)N21 | 0.03 s⁻¹ |
| 0.11 s⁻¹ | NC(=O)[C@@H]1CC[C@@H]2CN1C(=O)N2OS(=O)(=O)O (relative stereo) |  |
